From PMC6175367 (Journal of Clinical Pharmacology, 2018)
Structures can show the parent of a compound that is named as a salt.

Legend:
[1] = tested on: plasma angiotensin II concentration (AII); test: Plasma angiotensin II concentration; assay type: in vivo, human
How it was run: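 Double-blind, placebo-controlled once-daily oral tablet dosing for 7 days in healthy Japanese men (nonelderly 20‑45 y, elderly 65‑85 y), given 30 min after starting breakfast with 200 mL water, with uniform meals. Plasma angiotensin II was measured by radioimmunoassay at 1 h predose and 1‑12 h postdose on days 1 and 7, predose on days 2‑6, and up to 71 h after the last dose.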

[2] = biological target: T1, plasma renin activity (PRA) (Homo sapiens, UniProt P00797); assay type: in vivo
T1 sequence (P00797 67-406): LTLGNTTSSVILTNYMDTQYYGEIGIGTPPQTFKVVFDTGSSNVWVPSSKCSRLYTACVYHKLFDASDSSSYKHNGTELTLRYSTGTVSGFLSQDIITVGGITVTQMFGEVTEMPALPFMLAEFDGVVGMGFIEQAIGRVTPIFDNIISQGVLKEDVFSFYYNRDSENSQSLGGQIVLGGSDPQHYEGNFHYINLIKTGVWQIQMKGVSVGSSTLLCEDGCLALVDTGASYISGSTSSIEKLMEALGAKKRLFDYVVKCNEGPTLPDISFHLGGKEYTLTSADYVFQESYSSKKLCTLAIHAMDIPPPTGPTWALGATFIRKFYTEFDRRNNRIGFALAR

[3] = Safety evaluation: adverse events, vital signs, weight, ECG, laboratory tests; assay type: in vivo, human
[4] = single‐dose administration; cited from earlier work
PRA [5] = details: ≥5 mg dose, CPH‐001 study; cited from earlier work
[6] = tested on: plasma active renin concentration (PRC); test: Plasma active renin concentration; assay type: in vivo, human
How it was run: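 Healthy Japanese male volunteers (nonelderly 20‑45 y, elderly 65‑85 y) took test compound or placebo tablets orally once daily for 7 days, 30 min after starting breakfast with 200 mL water. Sodium-matched meals were given. Plasma active renin was measured by immunoradiometric assay at 1 h predose and 1, 2, 4, 6, 12 h postdose on days 1 and 7, 1 h predose on days 2‑6, and 23, 47, 71 h after the last dose.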

[7] = Plasma pharmacokinetics after multiple oral administrations of imarikiren; assay type: in vivo, human
How it was run: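 Healthy males (nonelderly 20–45 y, elderly 65–85 y) took test compound or placebo tablets orally once daily for 7 days (80 or 160 mg). Fluids were withheld from 2 h pre-dose to 4 h post-dose. Plasma parent and metabolite were measured by HPLC‑MS/MS, with noncompartmental analysis on actual sampling times. Accumulation = 100 × AUC0‑tau day 7/day 1. Age effect: elderly−nonelderly difference in ln AUC0‑tau and Cmax, day 7, with 90%/95% CI.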

[8] = dose of up to 200 mg, healthy nonelderly adult male subjects, CPH‐001; cited from earlier work
PRA [9] = details: aliskiren 300 mg on day 1 and days 4‐10, Japanese and white subjects; cited from earlier work
[10] = imarikiren 80 mg once daily 7 days, elderly (n = 9)
[11] = imarikiren 80 mg once daily 7 days, nonelderly (n = 9)
[12] = imarikiren 80 mg, nonelderly (2 of 9 subjects)
[13] = imarikiren 160 mg once daily 7 days, nonelderly (n = 9)
[14] = imarikiren 80 mg, day 7, Cohort 3 vs Cohort 1
[15] = imarikiren 80 mg, nonelderly, listed as imarikiren
[16] = imarikiren 160 mg, nonelderly, listed as imarikiren

COCCCCn1c(C(=O)N(CC(C)C)[C@@H]2CNC[C@H](C(=O)N3CCOCC3)C2)nc2ccccc21 [Imarikiren, Imarikiren hydrochloride]
Change from baseline in AII ([1]; 80 mg, elderly, any time): no changes from baseline
Change from baseline in AII ([1]; 160 mg, nonelderly, days 1 through 7): decreased from baseline
Time after the last administration for which inhibition of PRA was maintained ([2]; 80 mg (nonelderly and elderly) and 160 mg (nonelderly), once daily for 7 days): at least 71 hours
PRA inhibition with multiple dosing ([2]; for 7 days, sustained for nearly 3 days after the last administration): complete inhibition
Overall safety and tolerability ([3]; 80 or 160 mg for 7 days nonelderly, 80 mg elderly): safe and well tolerated
Intensity of TEAEs ([3]; all TEAEs, with the exception of moderate urticaria in 1 nonelderly subject (80 mg)): mild in intensity
Changes in ECG parameters ([3]; all cohorts): No obvious changes
Serious TEAEs and deaths ([3]; all cohorts, during the study): no serious TEAEs and no deaths
TEAEs reported, subjects ([3]; all nonelderly subjects who received imarikiren): 22.2%
TEAEs related to the study drug, subjects ([3]; all nonelderly subjects who received imarikiren (3 of 18 subjects)): 16.7%
Subjects with any TEAEs [3, 10]: 3 (33.3) n (%)
TEAE: Alanine aminotransferase increased [3, 10]: 1 (11.1) n (%)
TEAE: Aspartate aminotransferase increased [3, 10]: 1 (11.1) n (%)
TEAE: Blood creatinine phosphokinase increased [3, 10]: 0 n (%)
TEAE: Blood triglycerides increased [3, 10]: 0 n (%)
TEAE: Diarrhea [3, 10]: 1 (11.1) n (%)
TEAE: Eye disorders [3, 10]: 0 n (%)
TEAE: Feeling hot [3, 10]: 0 n (%)
TEAE: Gastrointestinal disorders [3, 10]: 1 (11.1) n (%)
TEAE: General disorders and administration site conditions [3, 10]: 0 n (%)
TEAE: Headache [3, 10]: 1 (11.1) n (%)
TEAE: Investigations [3, 10]: 2 (22.2) n (%)
TEAE: Nervous system disorders [3, 10]: 1 (11.1) n (%)
TEAE: Pruritus [3, 10]: 0 n (%)
TEAE: Skin and subcutaneous tissue disorders [3, 10]: 0 n (%)
TEAE: Urticaria [3, 10]: 0 n (%)
TEAE: Vision blurred [3, 10]: 0 n (%)
TEAE: White blood cell count decreased [3, 10]: 1 (11.1) n (%)
TEAE: White blood cell count increased [3, 10]: 0 n (%)
Subjects with any TEAEs [3, 11]: 2 (22.2) n (%)
TEAE: Alanine aminotransferase increased [3, 11]: 0 n (%)
TEAE: Aspartate aminotransferase increased [3, 11]: 0 n (%)
TEAE: Blood creatinine phosphokinase increased [3, 11]: 0 n (%)
TEAE: Blood triglycerides increased [3, 11]: 0 n (%)
TEAE: Diarrhea [3, 11]: 0 n (%)
TEAE: Eye disorders [3, 11]: 0 n (%)
TEAE: Feeling hot [3, 11]: 1 (11.1) n (%)
TEAE: Gastrointestinal disorders [3, 11]: 0 n (%)
TEAE: General disorders and administration site conditions [3, 11]: 1 (11.1) n (%)
TEAE: Headache [3, 11]: 0 n (%)
TEAE: Investigations [3, 11]: 1 (11.1) n (%)
TEAE: Nervous system disorders [3, 11]: 0 n (%)
TEAE: Pruritus [3, 11]: 1 (11.1) n (%)
TEAE: Skin and subcutaneous tissue disorders [3, 11]: 2 (22.2) n (%)
TEAE: Urticaria [3, 11]: 1 (11.1) n (%)
TEAE: Vision blurred [3, 11]: 0 n (%)
TEAE: White blood cell count decreased [3, 11]: 0 n (%)
TEAE: White blood cell count increased [3, 11]: 1 (11.1) n (%)
TEAEs related to the study drug, subjects ([3]; imarikiren 80 mg, elderly (2 of 9 subjects)): 22.2%
TEAEs reported, subjects ([3]; imarikiren 80 mg, elderly (3 of 9 subjects)): 33.3%
TEAEs related to the study drug, subjects [3, 12]: 22.2%
TEAEs reported, subjects [3, 12]: 22.2%
Subjects with any TEAEs [3, 13]: 2 (22.2) n (%)
TEAE: Alanine aminotransferase increased [3, 13]: 2 (22.2) n (%)
TEAE: Aspartate aminotransferase increased [3, 13]: 0 n (%)
TEAE: Blood creatinine phosphokinase increased [3, 13]: 0 n (%)
TEAE: Blood triglycerides increased [3, 13]: 0 n (%)
TEAE: Diarrhea [3, 13]: 0 n (%)
TEAE: Eye disorders [3, 13]: 0 n (%)
TEAE: Feeling hot [3, 13]: 0 n (%)
TEAE: Gastrointestinal disorders [3, 13]: 0 n (%)
TEAE: General disorders and administration site conditions [3, 13]: 0 n (%)
TEAE: Headache [3, 13]: 0 n (%)
TEAE: Investigations [3, 13]: 2 (22.2) n (%)
TEAE: Nervous system disorders [3, 13]: 0 n (%)
TEAE: Pruritus [3, 13]: 0 n (%)
TEAE: Skin and subcutaneous tissue disorders [3, 13]: 0 n (%)
TEAE: Urticaria [3, 13]: 0 n (%)
TEAE: Vision blurred [3, 13]: 0 n (%)
TEAE: White blood cell count decreased [3, 13]: 0 n (%)
TEAE: White blood cell count increased [3, 13]: 0 n (%)
TEAEs related to the study drug, subjects ([3]; imarikiren 160 mg, nonelderly (1 of 9 subjects)): 11.1%
TEAEs reported, subjects ([3]; imarikiren 160 mg, nonelderly (2 of 9 subjects)): 22.2%
Change in mean blood pressure ([3]; imarikiren groups, day 7 compared with baseline): decrease in mean blood pressure
Food effect on the PK [4]: minimal effect
Inhibition of PRA after single oral administration (PRA [5]): completely inhibited PRA
Change from baseline in PRC, mean (SD) ([6]; imarikiren 80 mg oral once daily, elderly, Day 2 (–1 hr)): 78.3 (72.3) pg/mL
Change from baseline in PRC, mean (SD) ([6]; imarikiren 80 mg oral once daily, elderly, Day 7 (23 hrs)): 154.4 (168.0) pg/mL
Change from baseline in PRC, mean (SD) ([6]; imarikiren 80 mg oral once daily, nonelderly, Day 2 (–1 hr)): 169.3 (140.9) pg/mL
Change from baseline in PRC, mean (SD) ([6]; imarikiren 80 mg oral once daily, nonelderly, Day 7 (23 hrs)): 247.1 (130.1) pg/mL
Change from baseline in PRC, mean (SD) ([6]; imarikiren 160 mg oral once daily, nonelderly, Day 2 (–1 hr)): 129.5 (106.8) pg/mL
Change from baseline in PRC, mean (SD) ([6]; imarikiren 160 mg oral once daily, nonelderly, Day 7 (23 hrs)): 487.3 (264.9) pg/mL
Tmax ([7]; human, plasma, oral, 160 mg, median time to reach the maximum observed plasma concentration (Tmax), nonelderly subjects, all groups (80 and 160 mg), days 1 and 7): 1 to 2 h
CL/F, mean (SD) ([7]; imarikiren 80 mg oral once daily, elderly, Day 1): 15.2 (4.6) L/hr
CL/F, mean (SD) ([7]; imarikiren 80 mg oral once daily, elderly, Day 7): 14.1 (3.4) L/hr
CL/F, mean (SD) ([7]; imarikiren 80 mg oral once daily, nonelderly, Day 1): 19.6 (3.6) L/hr
CL/F, mean (SD) ([7]; imarikiren 80 mg oral once daily, nonelderly, Day 7): 21.5 (5.6) L/hr
AUC0‐tau higher in elderly than in nonelderly subjects [7, 14]: 52%
Cmax higher in elderly than in nonelderly subjects [7, 14]: 39%
Accumulation index (AUC) percentage (100 × AUC0‐tau day 7/AUC0‐inf day 1), mean (SD) ([7]; imarikiren 80 mg, nonelderly): 94.4 (21.8) %
Accumulation index (t1/2) percentage, mean (SD) ([7]; imarikiren 80 mg, nonelderly): 116.4 (39.1) %
R(AUC), AUC accumulation factor percentage (100 × AUC0‐tau day 7/AUC0‐tau day 1), mean (SD) ([7]; imarikiren 80 mg, nonelderly): 106.4 (22.4) %
Accumulation index (AUC) percentage (100 × AUC0‐tau day 7/AUC0‐inf day 1), mean (SD) [7, 15]: 94.4%
R(AUC), AUC accumulation factor percentage (100 × AUC0‐tau day 7/AUC0‐tau day 1), mean (SD) [7, 15]: 106.4%
CL/F, mean (SD) ([7]; imarikiren 160 mg oral once daily, nonelderly, Day 1): 19.7 (5.1) L/hr
CL/F, mean (SD) ([7]; imarikiren 160 mg oral once daily, nonelderly, Day 7): 17.6 (3.3) L/hr
Accumulation index (AUC) percentage (100 × AUC0‐tau day 7/AUC0‐inf day 1), mean (SD) ([7]; imarikiren 160 mg, nonelderly): 114.2 (30.0) %
Accumulation index (t1/2) percentage, mean (SD) ([7]; imarikiren 160 mg, nonelderly): 119.7 (34.3) %
R(AUC), AUC accumulation factor percentage (100 × AUC0‐tau day 7/AUC0‐tau day 1), mean (SD) ([7]; imarikiren 160 mg, nonelderly): 123.0 (32.6) %
Accumulation index (AUC) percentage (100 × AUC0‐tau day 7/AUC0‐inf day 1), mean (SD) [7, 16]: 114.2%
R(AUC), AUC accumulation factor percentage (100 × AUC0‐tau day 7/AUC0‐tau day 1), mean (SD) [7, 16]: 123.0%
Plasma concentration reached steady state (based on trough concentration) ([7]; multiple oral administration of 80 mg and 160 mg, nonelderly): ≤ 7 days
Tolerability of single dose [8]: good tolerability

COCCCOc1cc(C[C@@H](C[C@H](N)[C@@H](O)C[C@H](C(=O)NCC(C)(C)C(N)=O)C(C)C)C(C)C)ccc1OC [aliskiren]
PRA inhibition at steady state (PRA [9]): incomplete PRA inhibition
